Assay outcomes: PubChem BioAssay, several laboratories
M1 antagonist: blocks the rat M1 muscarinic receptor response to acetylcholine | P08482 | CHO-M1 cells, Fluo-4 calcium, ACh EC80 antagonist mode; active compounds read low | B-score at 10 µM | 64,000 tested, 3.4% active;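 active = calcium fluorescence response, raw or row-and-column corrected B-score, differing from the plate sample mean either way at a set confidence level, mostly lower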
hDAT+cocaine: human DAT dopamine uptake with cocaine, either direction | Q01959 | LLC-PK1 hDAT cells, [14C]-dopamine uptake with cocaine IC80; actives deviate in either direction | B-score at 10 µM | 110,000 tested, 1.3% active | AID 449768;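 active = Z score or B-score, a plate-position-corrected score, falls beyond the plate's 99.7% confidence bounds, in either direction; inactive = both scores lie inside the 99.7% bounds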
Target sequence (Q01959 whole entry, looked up): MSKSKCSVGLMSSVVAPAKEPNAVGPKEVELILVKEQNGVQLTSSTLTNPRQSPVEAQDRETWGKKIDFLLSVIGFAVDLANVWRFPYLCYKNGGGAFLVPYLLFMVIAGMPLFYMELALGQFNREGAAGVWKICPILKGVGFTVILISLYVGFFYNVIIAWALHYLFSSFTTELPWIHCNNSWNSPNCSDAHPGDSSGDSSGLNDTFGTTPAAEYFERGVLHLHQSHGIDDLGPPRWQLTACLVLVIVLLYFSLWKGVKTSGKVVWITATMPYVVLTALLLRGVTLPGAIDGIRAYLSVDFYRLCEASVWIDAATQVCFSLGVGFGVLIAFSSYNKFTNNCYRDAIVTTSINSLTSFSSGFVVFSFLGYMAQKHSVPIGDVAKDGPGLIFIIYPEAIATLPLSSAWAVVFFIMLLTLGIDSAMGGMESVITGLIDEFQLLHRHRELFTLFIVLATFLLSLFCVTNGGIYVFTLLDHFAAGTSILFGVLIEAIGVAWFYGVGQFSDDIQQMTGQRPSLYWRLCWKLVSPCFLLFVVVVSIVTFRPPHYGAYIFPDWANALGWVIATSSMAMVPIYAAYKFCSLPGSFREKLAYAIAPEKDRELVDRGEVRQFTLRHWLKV
D1 mod: allosterically modulates the human D1 dopamine receptor; P21728; HEK293 D1, CRE-luciferase, dopamine EC30 potentiation; actives deviate in either direction; B-score at 10 µM; 58,000 tested, 5.9% active; AID 641;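 active = luminescence count or its row- and column-corrected plate score outside the 99.7% band of the plate's sample wells, on either side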
M1 agonist: M1 muscarinic receptor agonism; AID 626; CHO-M1 cells, Fluo-4 calcium fluorescence, agonist mode; active compounds read high; 64,000 tested, 3% active; B-score at 10 µM;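 active = fluorescence rise, raw or as B-score row- and column-corrected plate score, outside the 99.7% band of its plate's samples, either direction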
BAP1 block: human BAP1 deubiquitinase inhibition. AID 436. recombinant BAP1, Ub-AMC hydrolysis fluorescence kinetic; active compounds read low. 72,000 tested, 0.48% active. calls only at 20 µM;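 active = activity remaining at or below 50% of control, provided the compound also passes the data quality filters; inactive = the rest, including low values that fail the filters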
HEK293 NFkB inh: lowers PMA/ionomycin-induced NF-kB signal in HEK293 cells; 62,000 tested, 0.21% active; inhibition, % at 3 µM; AID 465; HEK-293 NF-kB luciferase reporter, luminescence;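 active = inhibition above the mean of all tested compounds plus 3 SD, cut at about 40% in these data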
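System: NF-kB luciferase reporter HEK-293 cells | Replication: Single test | Control set: DMSO vs reference inhibitor | Evaluation: % inhibition | Schedule: 1 h pretreatment, 16 h stimulation, 37 °C | Probe or stimulus: PMA with ionomycin | Compound dosing: One dose, 3 µM | Detection: Luciferase luminescence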
D1 PAM confirm: D1 receptor (human) allosteric modulation, confirmed | shares compounds with D1 mod | HEK293 D1 CRE-luciferase, dopamine EC30 potentiation; active compounds read high | luminescence at 10 µM | 2,200 tested, 88% active | AID 642;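 active = luminescence in either of two replicates above the same-plate mean plus 3 SD of the low-dose dopamine control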
D1 no dopamine: activates D1 CRE-luciferase signal without dopamine present. shares compounds with D1 mod. HEK293 D1 CRE-luciferase, luminescence, no dopamine; active compounds read high. luminescence at 10 µM. 1,900 tested, 0.8% active; in the data active = luminescence above about 3900
Isoprot counter: isoproterenol response counter-screen activity for D1 modulators; shares compounds with D1 mod; HEK293 D1 CRE-luciferase, isoproterenol EC30 counter-screen; calls only at 10 µM; 2,200 tested, 63% active; AID 647;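 active = luminescence in either replicate above plate mean of wells with a partly effective reference agonist dose plus 3 SD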;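 note: isoproterenol raises cAMP through native beta-adrenoceptor Gs so signal bypasses D1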
A number is an active result. An excerpt weighted towards active compounds, which were near 7.2% of everything screened.

`CCn1cc(C(=O)OCc2ccc(F)cc2)c(=O)c2ccc(C)nc21` gave M1 antagonist inactive, hDAT+cocaine inactive, D1 mod 9.9, M1 agonist inactive, BAP1 block inactive, HEK293 NFkB inh inactive, D1 PAM confirm 10188, D1 no dopamine inactive and Isoprot counter active.
For CCOc1ccc(C2C(N3C(=O)c4cccc([N+](=O)[O-])c4C3=O)C(=O)N2c2cc(Cl)ccc2C)cc1 (centres undefined) the results were BAP1 block inactive.
`COc1ccc(S(=O)(=O)NCc2ccco2)cc1-c1nnc2c3ccccc3c(C)nn12` gave M1 antagonist inactive, hDAT+cocaine inactive, D1 mod 8.6, M1 agonist inactive, BAP1 block inactive, HEK293 NFkB inh inactive, D1 PAM confirm 8232, D1 no dopamine inactive and Isoprot counter active.
`CCOC(=O)c1c(C)nc2c3ccccc3ccn12` gave M1 antagonist inactive, hDAT+cocaine inactive, D1 mod 5.3, M1 agonist inactive, BAP1 block inactive, HEK293 NFkB inh inactive, D1 PAM confirm 19468, D1 no dopamine inactive and Isoprot counter active.
Screening O=C(Nc1nc(-c2ccc3c(c2)OCO3)cs1)c1cc(=O)c2ccccc2o1 returned BAP1 block inactive.
O=C(CSc1nc2ccccc2o1)Nc1ccccc1N1CCOCC1 was read as hDAT+cocaine inactive.
COc1ccc(C2=Nn3c(nnc3C3CCCCC3)SC2)cc1OC was read as hDAT+cocaine inactive.
`COC(=O)c1ccccc1NC(=O)c1cccc(NC(=O)c2ccc(Br)o2)c1C` gave M1 antagonist inactive, hDAT+cocaine inactive, D1 mod inactive, M1 agonist inactive, BAP1 block inactive and HEK293 NFkB inh inactive.
`CCCOc1ccc(C(=O)Nc2ccc(N3CCN(C(C)=O)CC3)cc2)cc1` gave M1 antagonist inactive, hDAT+cocaine inactive, D1 mod 3, M1 agonist inactive, BAP1 block inactive, HEK293 NFkB inh inactive, D1 PAM confirm inactive, D1 no dopamine inactive and Isoprot counter inactive.
For CCCSc1nc2c(c(=O)[nH]c(=O)n2C)n1Cc1ccc(C)cc1 the results were M1 antagonist inactive, hDAT+cocaine inactive, D1 mod inactive, M1 agonist inactive, BAP1 block inactive and HEK293 NFkB inh inactive.
Screening COC(=O)c1ccc(Oc2c(C)oc3c(CN4CCN(C)CC4)c(O)ccc3c2=O)cc1 returned M1 antagonist inactive, hDAT+cocaine inactive, M1 agonist inactive, BAP1 block inactive and HEK293 NFkB inh inactive.
Screening CCCOc1ccccc1NC(=O)c1ccc(N)cc1 returned M1 antagonist inactive, hDAT+cocaine inactive, D1 mod 3, M1 agonist inactive, BAP1 block inactive, HEK293 NFkB inh inactive, D1 PAM confirm 7556, D1 no dopamine inactive and Isoprot counter inactive.
CCOC(=O)c1cc2c(C(F)(F)F)cc(-c3cccnc3)nc2o1 was read as M1 antagonist inactive, hDAT+cocaine inactive, D1 mod 5.3, M1 agonist inactive, HEK293 NFkB inh inactive, D1 PAM confirm 6932, D1 no dopamine inactive and Isoprot counter active.
Screening O=C1c2ccccc2C(=O)c2c1cccc2N1CCOCC1 returned hDAT+cocaine inactive.
For Cc1cnc(N)c2c(=O)oc3ccccc3c12 the results were M1 antagonist inactive, hDAT+cocaine inactive, D1 mod 9.8, M1 agonist inactive, HEK293 NFkB inh inactive, D1 PAM confirm 17776 and Isoprot counter active.
`O=[N+]([O-])c1ccc(N2CCN(S(=O)(=O)c3ccccc3)CC2)cc1NCc1ccc(Cl)cc1` gave BAP1 block inactive.
